From ChEMBL document CHEMBL1914423, “New imidazo[2,1-b]thiazole derivatives: synthesis, in vitro anticancer evaluation, and in silico studies” (Eur J Med Chem, 2011)
pIC50: −log10 of the molar value.

Key:
[1] = test system: SK-MEL-5; experiment: Anticancer activity against human SK-MEL-5 cells assessed as cell growth at 10^-5 M after 48 hrs by SRB assay; assay type: functional; conditions: SK-MEL-5, 48 h, read-out: Activity
[2] = test system: PC-3; experiment: Anticancer activity against human PC3 cells assessed as cell growth at 10^-5 M after 48 hrs by SRB assay; assay type: functional; conditions: PC-3, 48 h, read-out: Activity
[3] = test system: MDA-MB-435; experiment: Anticancer activity against human MDA-MB-435 cells assessed as cell growth at 10^-5 M after 48 hrs by SRB assay; assay type: functional; conditions: MDA-MB-435, 48 h, read-out: Activity
[4] = test system: HOP-92; experiment: Anticancer activity against human HOP92 cells assessed as cell growth at 10^-5 M after 48 hrs by SRB assay; assay type: functional; conditions: HOP-92, 48 h, read-out: Activity
How it was run: (§1)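 NCI-60 single-dose screen at one concentration. Cells grown in RPMI 1640 with 5% FBS and 2 mM L-glutamine, plated at 5000–40,000 cells/well, and pre-incubated 24 h at 37 °C in 5% CO2 before DMSO-dissolved drug was added. Cells fixed with TCA, SRB-stained, absorbance read at 515 nm. Percent growth calculated against time-zero and untreated control plates.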

[5] = test system: OVCAR-8; experiment: Anticancer activity against human OVCAR8 cells assessed as cell growth at 10^-5 M after 48 hrs by SRB assay; assay type: functional; conditions: OVCAR-8, 48 h, read-out: Activity
[6] = test system: RPMI-8226; experiment: Anticancer activity against human RPMI8226 cells assessed as cell growth at 10^-5 M after 48 hrs by SRB assay; assay type: functional; conditions: RPMI-8226, 48 h, read-out: Activity
[7] = test system: KM12; experiment: Anticancer activity against human KM12 cells assessed as cell growth at 10^-5 M after 48 hrs by SRB assay; assay type: functional; conditions: KM12, 48 h, read-out: Activity; how it was run: as §1
[8] = test system: SF-295; experiment: Anticancer activity against human SF295 cells assessed as cell growth at 10^-5 M after 48 hrs by SRB assay; assay type: functional; conditions: SF-295, 48 h, read-out: Activity
[9] = test system: SNB-19; experiment: Anticancer activity against human SNB19 cells assessed as cell growth at 10^-5 M after 48 hrs by SRB assay; assay type: functional; conditions: SNB-19, 48 h, read-out: Activity
[10] = test system: SK-OV-3; experiment: Anticancer activity against human SKOV3 cells assessed as cell growth at 10^-5 M after 48 hrs by SRB assay; assay type: functional; conditions: SK-OV-3, 48 h, read-out: Activity
[11] = test system: UO-31; experiment: Anticancer activity against human UO31 cells assessed as cell growth at 10^-5 M after 48 hrs by SRB assay; assay type: functional; conditions: UO-31, 48 h, read-out: Activity
How it was run: (§2)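 NCI-60 single-dose screen: cells in RPMI 1640 with 5% FBS and 2 mM L-glutamine, plated at 5000–40,000 cells/well by doubling time, and preincubated 24 h at 37 °C. Compound given at one concentration from DMSO stock. Cells TCA-fixed and SRB-stained, absorbance at 515 nm. Percent growth relative to time-zero and untreated controls; inhibition % = 100 − growth %.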

[12] = test system: SR; experiment: Anticancer activity against human SR cells assessed as cell growth at 10^-5 M after 48 hrs by SRB assay; assay type: functional; conditions: read-out: Activity; how it was run: as §2
[13] = test system: SW-620; experiment: Anticancer activity against human SW620 cells assessed as cell growth at 10^-5 M after 48 hrs by SRB assay; assay type: functional; conditions: SW-620, 48 h, read-out: Activity; how it was run: as §2
[14] = test system: HCT-15; experiment: Anticancer activity against human HCT15 cells assessed as cell growth at 10^-5 M after 48 hrs by SRB assay; assay type: functional; conditions: HCT-15, 48 h, read-out: Activity; how it was run: as §1
[15] = test system: T47D; experiment: Anticancer activity against human T47D cells assessed as cell growth at 10^-5 M after 48 hrs by SRB assay; assay type: functional; conditions: read-out: Activity; how it was run: as §2
[16] = test system: SF-268; experiment: Anticancer activity against human SF268 cells assessed as cell growth at 10^-5 M after 48 hrs by SRB assay; assay type: functional; conditions: SF-268, 48 h, read-out: Activity
[17] = test system: CCRF-CEM; experiment: Anticancer activity against human CCRF-CEM cells assessed as cell growth at 10^-5 M after 48 hrs by SRB assay; assay type: functional; conditions: read-out: Activity; how it was run: as §1
[18] = test system: UACC-257; experiment: Anticancer activity against human UACC257 cells assessed as cell growth at 10^-5 M after 48 hrs by SRB assay; assay type: functional; conditions: UACC-257, 48 h, read-out: Activity; how it was run: as §2
[19] = test system: CAKI-1; experiment: Anticancer activity against human Caki1 cells assessed as cell growth at 10^-5 M after 48 hrs by SRB assay; assay type: functional; conditions: CAKI-1, 48 h, read-out: Activity; how it was run: as §1
[20] = Antiproliferative activity against human A375P cells after 48 hrs by MTT assay; assay type: functional, cell-based
How it was run: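 A375P cells in DMEM with 10% FBS at 37 °C, 5% CO2. Seeded at 5×10³ cells/well, held 24 h, then treated with 12-point 3-fold serial dilutions for 48 h. Viability by MTT reduction. IC50 values are means of triplicate experiments.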

[21] = test system: SK-MEL-2; experiment: Anticancer activity against human SK-MEL-2 cells assessed as cell growth at 10^-5 M after 48 hrs by SRB assay; assay type: functional; conditions: SK-MEL-2, 48 h, read-out: Activity
[22] = test system: MCF7; experiment: Anticancer activity against human MCF7 cells assessed as cell growth at 10^-5 M after 48 hrs by SRB assay; assay type: functional; conditions: MCF7, 48 h, read-out: Activity; how it was run: as §1
[23] = test system: K562; experiment: Anticancer activity against human K562 cells assessed as cell growth at 10^-5 M after 48 hrs by SRB assay; assay type: functional; conditions: K562, 48 h, read-out: Activity; how it was run: as §1
[24] = test system: NCI-H226; experiment: Anticancer activity against human NCI-H226 cells assessed as cell growth at 10^-5 M after 48 hrs by SRB assay; assay type: functional; conditions: NCI-H226, 48 h, read-out: Activity
[25] = test system: OVCAR-5; experiment: Anticancer activity against human OVCAR5 cells assessed as cell growth at 10^-5 M after 48 hrs by SRB assay; assay type: functional; conditions: OVCAR-5, 48 h, read-out: Activity
[26] = test system: Malme-3M; experiment: Anticancer activity against human MALME-3M cells assessed as cell growth at 10^-5 M after 48 hrs by SRB assay; assay type: functional; conditions: read-out: Activity; how it was run: as §1
[27] = test system: NCI-H322M; experiment: Anticancer activity against human NCI-H322M cells assessed as cell growth at 10^-5 M after 48 hrs by SRB assay; assay type: functional; conditions: read-out: Activity
[28] = test system: IGROV-1; experiment: Anticancer activity against human IGROV1 cells assessed as cell growth at 10^-5 M after 48 hrs by SRB assay; assay type: functional; conditions: IGROV-1, 48 h, read-out: Activity; how it was run: as §1
[29] = test system: A498; experiment: Anticancer activity against human A498 cells assessed as cell growth at 10^-5 M after 48 hrs by SRB assay; assay type: functional; conditions: A498, 48 h, read-out: Activity; how it was run: as §1
[30] = test system: HT-29; experiment: Anticancer activity against human HT-29 cells assessed as cell growth at 10^-5 M after 48 hrs by SRB assay; assay type: functional; conditions: HT-29, 48 h, read-out: Activity; how it was run: as §1
[31] = test system: NCI/ADR-RES; experiment: Anticancer activity against human NCI/ADR-RES cells assessed as cell growth at 10^-5 M after 48 hrs by SRB assay; assay type: functional; conditions: read-out: Activity
[32] = test system: 786-0; experiment: Anticancer activity against human 786-0 cells assessed as cell growth at 10^-5 M after 48 hrs by SRB assay; assay type: functional; conditions: 786-0, 48 h, read-out: Activity; how it was run: as §1

SMILES | growth at 10 µM [1] [%] | growth at 10 µM [2] [%] | growth at 10 µM [3] [%] | growth at 10 µM [4] [%] | growth at 10 µM [5] [%] | growth at 10 µM [6] [%] | growth at 10 µM [7] [%] | growth at 10 µM [8] [%] | growth at 10 µM [9] [%] | growth at 10 µM [10] [%] | growth at 10 µM [11] [%] | growth at 10 µM [12] [%] | growth at 10 µM [13] [%] | growth at 10 µM [14] [%] | growth at 10 µM [15] [%] | growth at 10 µM [16] [%] | growth at 10 µM [17] [%] | growth at 10 µM [18] [%] | growth at 10 µM [19] [%] | pIC50 [20] | also measured
O=C(NCCNc1nccc(-c2c(-c3cccc(O)c3)nc3sccn23)n1)c1ccccc1 | 40.2 | 68.5 | 24 | 58.6 | 66.6 | 76.8 | 75.9 | 67.4 | 91.1 | 65.1 | 87.7 | 68 | 78.2 | 88.4 | 58.6 | 80.7 | 47.3 | 11.3 | 87.9 | 6.30 | growth at 10 µM [21]: 45.5%; growth at 10 µM [22]: 38.1%; growth at 10 µM [23]: 62.8%; growth at 10 µM [24]: 54.5%; growth at 10 µM [25]: 90.6%; growth at 10 µM [26]: 9.31%; growth at 10 µM [27]: 101%; growth at 10 µM [28]: 57.4%; growth at 10 µM [29]: 48%; growth at 10 µM [30]: 65.4%; growth at 10 µM [31]: 99.7%; growth at 10 µM [32]: 66.5%
O=C(NCCNc1nccc(-c2c(-c3cccc(O)c3)nc3sccn23)n1)c1ccccc1O | 22.7 | 51.1 | 14.3 | 59.9 | 41.3 | 11.6 | 46.7 | 46.4 | 90.2 | 60.5 | 34.6 | 63.2 | 77.9 | 54.5 | 61.8 | 62.5 | 18.9 | 14.8 | 24.3 | 5.49 | growth at 10 µM [21]: 13.9%; growth at 10 µM [22]: 37%; growth at 10 µM [23]: 40.5%; growth at 10 µM [24]: 80.5%; growth at 10 µM [25]: 88.7%; growth at 10 µM [26]: 14.6%; growth at 10 µM [27]: 72.3%; growth at 10 µM [28]: 31.6%; growth at 10 µM [29]: 104%; growth at 10 µM [30]: 49.2%; growth at 10 µM [31]: 73.6%; growth at 10 µM [32]: 64.6%
